The data set in a line: Mice pharmacokinetic study after oral administration of a mixture of 11 TKIs. In kind it is in vivo, FVB wild-type mice. The settings on record: for concentration at 15 min / concentration at 30 min / concentration at 45 min / concentration at 60 min / concentration at 120 min / concentration at 240 min / Cmax / Tmax / AUC(0-t): 1 mg/kg; for Tmax: oral gavage 1 mg/kg each as a mixture of 11 TKIs, FVB wild-type mice, blood, n = 4. In outline:
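Male FVB mice (25–30 g, 10–12 weeks) fasted overnight with water, then oral gavage of an 11-TKI cassette in oral suspension vehicle (0.06 mg/ml each), 1 mg/kg. Tail-tip blood (~15 μl, heparinized) taken at 15–1440 min (nine points). Quantified by UHPLC BEH C18–ESI triple-quadrupole MS/MS against blank-blood calibrants (acetonitrile/testosterone IS precipitation). Non-compartmental parameters, n = 4.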

Setting [1] is: male, FVB wild-type, mouse, whole blood, po.
Where [2] appears, read: male, FVB wild-type, mouse, whole blood, po, Tmax.

Counter-ions that a name gives are not always drawn.

Consider `CN(C)C/C=C/C(=O)Nc1cc2c(Nc3ccc(F)c(Cl)c3)ncnc2cc1O[C@H]1CCOC1` [Afatinib, afatinib], for which, where the note is “oral 1 mg/kg as mixture of 11 TKIs, mice”, the “Detection in blood after oral dosing” value is on record as “not detected”.

Consider `CNC(=O)c1ccccc1Sc1ccc2c(/C=C/c3ccccn3)n[nH]c2c1` [Axitinib, axitinib], for which, under setting [1], the concentration at 15 min came out at 51.7 ± 40 ng/mL, the concentration at 30 min was determined as 42.7 ± 19.3 ng/mL, the concentration at 45 min stood at 46.1 ± 39.6 ng/mL and the concentration at 60 min came out at 34.2 ± 37.3 ng/mL. In addition, under setting [1], the concentration at 120 min turned out to be 11.1 ± 16.4 ng/mL and the concentration at 240 min was found to be 4.8 ± 26.8 ng/mL.

Take `Cc1nc(Nc2ncc(C(=O)Nc3c(C)cccc3Cl)s2)cc(N2CCN(CCO)CC2)n1` [Dasatinib, dasatinib]: under setting [1], the concentration at 15 min amounted to 9.1 ± 18.2 ng/mL, the concentration at 30 min was found to be 21.5 ± 19.2 ng/mL, the concentration at 45 min is 34.3 ± 41.6 ng/mL and the concentration at 60 min is 24.8 ± 49.7 ng/mL. For the same compound, under setting [1], the concentration at 120 min worked out at 18.4 ± 23.1 ng/mL and the concentration at 240 min came out at 10.1 ± 20.2 ng/mL.

Turning to `C#Cc1cccc(Nc2ncnc3cc(OCCOC)c(OCCOC)cc23)c1` [Erlotinib, erlotinib hydrochloride], under setting [1], the peak concentration (Cmax) (usually the maximum level reached in the sampled fluid or tissue) came out at 147 ± 62.2 ng/mL, the concentration at 15 min came out at 147 ± 62.2 ng/mL, the concentration at 30 min came out at 124 ± 45 ng/mL and the concentration at 45 min turned out to be 120 ± 97.6 ng/mL. In addition, under setting [1], the concentration at 60 min was found to be 87.6 ± 87.6 ng/mL, the concentration at 120 min turned out to be 23 ± 37.7 ng/mL and the concentration at 240 min is 14.4 ± 24.9 ng/mL. Also, under setting [2], the Tmax (in general, the time at which the peak concentration occurs) is 0.25 h.

On to `COc1cc2ncnc(Nc3ccc(F)c(Cl)c3)c2cc1OCCCN1CCOCC1` [Gefitinib, gefitinib], for which, under setting [1], the concentration at 15 min turned out to be 24.7 ± 22 ng/mL, the concentration at 30 min turned out to be 32.4 ± 28.1 ng/mL, the concentration at 45 min stood at 36.7 ± 41.5 ng/mL and the concentration at 60 min came out at 33.2 ± 42.7 ng/mL. Moreover, under setting [1], the concentration at 120 min amounted to 21.8 ± 25.5 ng/mL and the concentration at 240 min stood at 32.7 ± 26.3 ng/mL.

With `Cc1ccc(NC(=O)c2ccc(CN3CCN(C)CC3)cc2)cc1Nc1nccc(-c2cccnc2)n1` [Imatinib], under setting [1], the concentration at 15 min came out at 53.1 ± 20.1 ng/mL, the concentration at 30 min was found to be 55.7 ± 28.6 ng/mL, the concentration at 45 min amounted to 68.8 ± 63.8 ng/mL and the concentration at 60 min came out at 48.1 ± 56.9 ng/mL. Besides, under setting [1], the concentration at 120 min worked out at 19.9 ± 19 ng/mL and the concentration at 240 min amounted to 11.1 ± 19.2 ng/mL.

On to `CS(=O)(=O)CCNCc1ccc(-c2ccc3ncnc(Nc4ccc(OCc5cccc(F)c5)c(Cl)c4)c3c2)o1` [Lapatinib, lapatinib], for which, under setting [1], the concentration at 15 min was determined as 8.8 ± 12.7 ng/mL, the concentration at 30 min worked out at 16.3 ± 28.2 ng/mL, the concentration at 45 min was found to be 21.4 ± 25.6 ng/mL and the concentration at 60 min was determined as 21.2 ± 25.7 ng/mL. Under setting [1], the concentration at 120 min turned out to be 20.1 ± 28.2 ng/mL and the concentration at 240 min was 18.1 ± 25.4 ng/mL.

On to `Cc1cn(-c2cc(NC(=O)c3ccc(C)c(Nc4nccc(-c5cccnc5)n4)c3)cc(C(F)(F)F)c2)cn1` [Nilotinib, nilotinib], for which, under setting [1], the concentration at 15 min came out at 62.1 ± 32.8 ng/mL, the concentration at 30 min turned out to be 59.1 ± 31.4 ng/mL, the concentration at 45 min came to 69 ± 37.2 ng/mL and the concentration at 60 min amounted to 68.8 ± 26.8 ng/mL. Under setting [1], the concentration at 120 min came to 67.3 ± 64.3 ng/mL and the concentration at 240 min stood at 34.6 ± 33.1 ng/mL.

Consider `Cc1ccc(Nc2nccc(N(C)c3ccc4c(C)n(C)nc4c3)n2)cc1S(N)(=O)=O` [Pazopanib, pazopanib hydrochloride], for which the Tmax amounted to 1.62 ± 1.11 h. Besides, under setting [1], the AUC(0-t) – broadly, exposure summed from dosing to a finite time, without extrapolation to infinity – is 4150 ng·h/mL and the Cmax amounted to 717 ± 206 ng/mL. Besides, the Tmax under setting [2] was about 1.62 h. Further, the “Systemic exposure (AUC) relative to sorafenib” value (pazopanib AUC versus sorafenib AUC, oral 1 mg/kg as mixture of 11 TKIs, mice) was determined as 7.5 times.

Regarding `CNC(=O)c1cc(Oc2ccc(NC(=O)Nc3ccc(Cl)c(C(F)(F)F)c3)cc2)ccn1` [Sorafenib, sorafenib tosylate], under setting [1], the area under the curve AUC(0-t) was 558 ng·h/mL and the Cmax turned out to be 154 ± 30.4 ng/mL. Under setting [2], the Tmax is 1 h.

In the case of `CCN(CC)CCNC(=O)c1c(C)[nH]c(/C=C2\C(=O)Nc3ccc(F)cc32)c1C` [Sunitinib, sunitinib malate], under setting [1], the concentration at 15 min turned out to be 9.4 ± 12.1 ng/mL, the concentration at 30 min is 18.4 ± 10.6 ng/mL, the concentration at 45 min was 22.8 ± 18.9 ng/mL and the concentration at 60 min came to 12.7 ± 20 ng/mL. Under setting [1], the concentration at 120 min was determined as 14.7 ± 15.8 ng/mL.

For the origin of these results see PMC8519014 (Journal of pharmaceutical and biomedical analysis, 2017).
